In ChEMBL document CHEMBL1150063, “Synergistic effect of flavones and flavonols against herpes simplex virus type 1 in cell culture. Comparison with the antiviral activity of propolis” (J Nat Prod, 1992) one finds Activity and CC50 data, which are given here for six molecules.

The structures appear in SMILES notation. ≈ marks a conversion by molar mass, not a printed value.

Data set [1] has as its system Human alphaherpesvirus 1. The data set is described as follows: Antiviral activity against HSV1 in african green monkey Vero cells assessed as log reduction of virus titer at 32.4 ug/ml. It counts as functional. A digest of the protocol:
(§1)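 Vero (ATCC CCL81) monolayers, confluent and 1 day old, in microtiter plates. Compound was diluted from DMSO stock into MEM and added just before infection with HSV-1 strain H 29 S at 100 TCID50/well. Each drug was tested in sextuplicate at 37° for 72 h. Wells were freeze-thawed 3 times, pooled and clarified, then titrated by limit dilution (CPE, TCID50/ml). Activity is the log10 titer reduction versus untreated controls.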

The test system of data set [2] is Human alphaherpesvirus 1. Briefly: Antiviral activity against HSV1 in african green monkey Vero cells assessed as log reduction of virus titer at 21.6 ug/ml. It counts as functional. In short, it runs like this: as §1
The subject of data set [3] is Human alphaherpesvirus 1. The data set is described as follows: Antiviral activity against HSV1 in african green monkey Vero cells assessed as log reduction of virus titer at 2.8 ug/ml. It counts as functional. A digest of the protocol:
as §1

Data set [4] is described as follows: Cytotoxicity against african green monkey Vero cells. It counts as cell-based. Conditions: chlorocebus sabaeus. In short, it runs like this: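 Uninfected Vero monolayers (ATCC CCL81; MEM with 10% newborn calf serum) in 25 cm2 flasks, 2.10^6 cells, four flasks per dilution, exposed to 0.05–5 mM in maintenance medium, diluted from DMSO stocks with MEM. After 96 h, morphology checked by microscopy; cells trypsinized and counted by trypan blue exclusion against untreated cultures. CC50 = concentration halving cell number.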

In data set [5] the test system is Human alphaherpesvirus 1. The data set is described as follows: Antiviral activity against HSV1 in african green monkey Vero cells assessed as log reduction of virus titer at 1.4 ug/ml. It counts as functional. In short, it runs like this: as §1
For data set [6], the system named is Human alphaherpesvirus 1. Briefly: Antiviral activity against HSV1 in african green monkey Vero cells assessed as log reduction of virus titer at 5.4 ug/ml. It counts as functional. A digest of the protocol:
as §1

The subject of data set [7] is Human alphaherpesvirus 1. Briefly: Antiviral activity against HSV1 in african green monkey Vero cells assessed as log reduction of virus titer at 20.3 ug/ml. It counts as functional. In short, it runs like this:
as §1

For data set [8], the system named is Human alphaherpesvirus 1. The data set is described as follows: Antiviral activity against HSV1 in african green monkey Vero cells assessed as log reduction of virus titer at 40.6 ug/ml. It counts as functional. A digest of the protocol: as §1
Data set [9] has as its system Human alphaherpesvirus 1. Briefly: Antiviral activity against HSV1 in african green monkey Vero cells assessed as log reduction of virus titer at 30.5 ug/ml. It counts as functional. In short, it runs like this:
as §1

The test system of data set [10] is Human alphaherpesvirus 1. Briefly: Antiviral activity against HSV1 in african green monkey Vero cells assessed as log reduction of virus titer at 10.8 ug/ml. It counts as functional. In short, it runs like this: as §1
In data set [11] the test system is Human alphaherpesvirus 1. The data set is described as follows: Antiviral activity against HSV1 in african green monkey Vero cells assessed as log reduction of virus titer at 5 ug/ml. It counts as functional. In short, it runs like this:
as §1

Data set [12] relates to Human alphaherpesvirus 1. The data set is described as follows: Antiviral activity against HSV1 in african green monkey Vero cells assessed as log reduction of virus titer at 48.3 ug/ml. It counts as functional. In short, it runs like this: as §1
The test system of data set [13] is Human alphaherpesvirus 1. The data set is described as follows: Antiviral activity against HSV1 in african green monkey Vero cells assessed as log reduction of virus titer at 10.1 ug/ml. It counts as functional. A digest of the protocol:
as §1

In data set [14] the test system is Human alphaherpesvirus 1. The data set is described as follows: Antiviral activity against HSV1 in african green monkey Vero cells assessed as log reduction of virus titer at 72.5 ug/ml. It counts as functional. A digest of the protocol:
as §1

Data set [15] concerns Human alphaherpesvirus 1. Briefly: Antiviral activity against HSV1 in african green monkey Vero cells assessed as log reduction of virus titer at 60.4 ug/ml. It counts as functional. A digest of the protocol: as §1
The test system of data set [16] is Human alphaherpesvirus 1. Briefly: Antiviral activity against HSV1 in african green monkey Vero cells assessed as log reduction of virus titer at 15 ug/ml. It counts as functional. In short, it runs like this:
as §1

Data set [17] has as its system Human alphaherpesvirus 1. The data set is described as follows: Antiviral activity against HSV1 in african green monkey Vero cells assessed as log reduction of virus titer at 5.7 ug/ml. It counts as functional. In short, it runs like this:
as §1

Data set [18] concerns Human alphaherpesvirus 1. The data set is described as follows: Antiviral activity against HSV1 in african green monkey Vero cells assessed as log reduction of virus titer at 11.4 ug/ml. It counts as functional. A digest of the protocol:
as §1

Data set [19] concerns Human alphaherpesvirus 1. Briefly: Antiviral activity against HSV1 in african green monkey Vero cells assessed as log reduction of virus titer at 10 ug/ml. It counts as functional. A digest of the protocol: as §1
Data set [20] deals with Human alphaherpesvirus 1. Briefly: Antiviral activity against HSV1 in african green monkey Vero cells assessed as log reduction of virus titer at 45.7 ug/ml. It counts as functional. A digest of the protocol:
as §1

The subject of data set [21] is Human alphaherpesvirus 1. Briefly: Antiviral activity against HSV1 in african green monkey Vero cells assessed as log reduction of virus titer at 22.9 ug/ml. It counts as functional. In short, it runs like this: as §1
Data set [22] relates to Human alphaherpesvirus 1. Briefly: Antiviral activity against HSV1 in african green monkey Vero cells assessed as log reduction of virus titer at 12 ug/ml. It counts as functional. In short, it runs like this: as §1
Data set [23] has as its system Human alphaherpesvirus 1. Briefly: Antiviral activity against HSV1 in african green monkey Vero cells assessed as log reduction of virus titer at 36.2 ug/ml. It counts as functional. A digest of the protocol: as §1
The test system of data set [24] is Human alphaherpesvirus 1. The data set is described as follows: Antiviral activity against HSV1 in african green monkey Vero cells assessed as log reduction of virus titer at 34.3 ug/ml. It counts as functional. In short, it runs like this:
as §1

Data set [25] deals with Human alphaherpesvirus 1. The data set is described as follows: Antiviral activity against HSV1 in african green monkey Vero cells assessed as log reduction of virus titer at 24.1 ug/ml. It counts as functional. A digest of the protocol:
as §1

With `O=c1cc(-c2ccc(O)cc2)oc2cc(O)cc(O)c12` [APIGENIN], the Activity is 1.5 in data set [1], 1 in [2], 0.4 in data set [3] and 0.25 in data set [5]. The same molecule returned a half-maximal cytotoxic concentration (CC50) in [4] of 54 µg/mL (≈ 200 µM).

Consider `O=c1cc(-c2ccccc2)oc2cc(O)cc(O)c12` [CHRYSIN], for which the Activity was determined as 0.25 in data set [6]; 0.5 in data set [7]; 1.1 in data set [8]; 0.8 in data set [9]; 0.5 in [10]. In addition, half-maximal cytotoxicity in data set [4] (CC50) was put at 76.2 µg/mL (≈ 300 µM).

For the molecule `O=c1c(O)c(-c2ccc(O)c(O)c2)oc2cc(O)cc(O)c12` [QUERCETIN], the Activity in data set [11] was determined as 0; in [12] it was 1.4; in data set [13], 0.3; in data set [14], 2.3; in data set [15] it was 2. The CC50 in [4] was found to be 151 µg/mL (≈ 500 µM).

Take `O=c1cc(-c2ccc(O)c(O)c2)oc2cc(O)cc(O)c12` [LUTEOLIN]: the Activity is 1.5 in [16], 0.9 in [17], 2.2 in data set [18] and 1 in data set [19]. In addition, the midpoint of cytotoxicity in data set [4], the CC50, lay at 22.9 µg/mL (≈ 80 µM).

In the case of `O=c1c(O)c(-c2ccc(O)cc2)oc2cc(O)cc(O)c12` [KAEMPFEROL], the Activity in [20] worked out at 3.5; in data set [21], 1.5; in data set [22] it was 0.1; in data set [23], 1.25; in [24], 3.1; in data set [25] it was 0.75. Moreover, in data set [4], it took 91.5 µg/mL (≈ 320 µM) to reach half-maximal cytotoxicity (CC50).

Consider `O=c1c(O)c(-c2ccccc2)oc2cc(O)cc(O)c12` [GALANGIN], for which the Activity in data set [2] is on record as 3.5; in data set [10] it was 2.3. It took 43.2 µg/mL (≈ 160 µM) to reach half-maximal cytotoxicity in [4] (CC50).
